The results in this text go back to ChEMBL document CHEMBL1126664, “Pyrazoline bisphosphonate esters as novel antiinflammatory and antiarthritic agents” (1993).

Structures are written as SMILES.

Holding throughout (type): functional
The subject of assay [1] is Mus musculus. Briefly: Inhibition of antigen-induced arthritis (AIA) in mice at the dose of 50 mg/kg in the non-injected paw.
The subject of assay [2] is Mus musculus. Briefly: Inhibition of antigen-induced arthritis (AIA) in mice at the dose of 100 mg/kg in the non-injected paw.
The subject of assay [3] is Rattus norvegicus. Briefly: Inhibition of rat adjuvant induced polyarthritis (AIP) at the dose of 15 mg/kg in the injected paw. Summed up:
(§1)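 Rats received adjuvant (M. tuberculosis in mineral oil) into the left hindpaw on day 0. Compounds in sterile saline, pH 7.0, were given sc once daily for 28 days, with sc vehicle arthritic controls. Paw volume change in injected and noninjected hindpaws was measured on day 28 by mercury-displacement plethysmography.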

The test system of assay [4] is Mus musculus. Briefly: Inhibition of delayed type hypersensitivity granuloma results at 100 mg/kg in dry weight. Summed up: (§2)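 Groups of 10 female CF-1 mice (25 g) were sensitised sc over the inguinal lymph node with mBSA emulsion in Freund's incomplete adjuvant plus dextran. Two mBSA-soaked hydroxyapatite disks were implanted per mouse. Sc dosing ran daily from implantation to day 9, then granulomas were excised for wet and dry weights. Student's paired t test.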

Assay [5] deals with Mus musculus. Briefly: Inhibition of delayed type hypersensitivity granuloma results at 100 mg/kg in wet weight. Put shortly:
as §2

Assay [6] has as its system Rattus norvegicus. Description: Inhibition of rat adjuvant induced polyarthritis (AIP) at the dose of 100 mg/kg in the non-injected paw. Put shortly:
as §1

The test system of assay [7] is Rattus norvegicus. Description: Inhibition of rat adjuvant induced polyarthritis (AIP) at the dose of 15 mg/kg in the non-njected paw. Put shortly: as §1
Assay [8] concerns Rattus norvegicus. Briefly: Inhibition of rat adjuvant induced polyarthritis (AIP) at the dose of 100 mg/kg in the injected paw. Put shortly: as §1
Assay [9] deals with Mus musculus. Description: Inhibition of antigen-induced arthritis (AIA) in mice at the dose of 200 mg/kg in the non-injected paw.
For assay [10], the system named is Mus musculus. Briefly: Inhibition of delayed type hypersensitivity granuloma results at 50 mg/kg in wet weight. Summed up: as §2
Assay [11] relates to Rattus norvegicus. Description: Inhibition of rat adjuvant induced polyarthritis (AIP) at the dose of 60 mg/kg in the injected paw. Put shortly:
as §1

The test system of assay [12] is Rattus norvegicus. Description: Inhibition of rat adjuvant-induced polyarthritis (AIP) at the dose of 100 mg/kg in the non-injected paw. Put shortly:
as §1

The subject of assay [13] is Mus musculus. Description: Inhibition of antigen induced arthritis (AIA) in mice at the dose of 50 mg/kg. Summed up: (§3)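 Mice were immunised, boosted after 7 days, and challenged 14 days later with 200 μg mBSA in saline into the left rear stifle joint. Dosing was sc in saline at pH 7.0, 5 of 7 days, from challenge (day 0) to day 28. H&E sagittal joint sections were graded 1–5 each for soft tissue inflammation, pannus, and cartilage and bone erosion, then summed (max 20). One-way ANOVA vs vehicle.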

For assay [14], the system named is Mus musculus. Briefly: Inhibition of delayed type hypersensitivity granuloma results at 50 mg/kg in dry weight. Put shortly: as §2
The test system of assay [15] is Rattus norvegicus. Description: Inhibition of rat adjuvant-induced polyarthritis (AIP) at the dose of 60 mg/kg in the non-injected paw. Summed up: as §1
Assay [16] deals with Mus musculus. Briefly: Inhibition of delayed type hypersensitivity granuloma results at 25 mg/kg in wet weight. Summed up: as §2
In assay [17] the test system is Mus musculus. Description: Inhibition of delayed type hypersensitivity granuloma results at 25 mg/kg in dry weight. Summed up:
as §2

Assay [18] concerns Mus musculus. Description: Inhibition of antigen induced arthritis (AIA) in mice at the dose of 100 mg/kg. Put shortly:
as §3

In assay [19] the test system is Rattus norvegicus. Description: Inhibition of rat adjuvant induced polyarthritis (AIP) at the dose of 5 mg/kg in the injected paw. Summed up:
as §1

Assay [20] concerns Rattus norvegicus. Briefly: Inhibition of rat adjuvant-induced polyarthritis (AIP) at the dose of 15 mg/kg in the non-injected paw. Put shortly:
as §1

Assay [21] deals with Rattus norvegicus. Briefly: Inhibition of rat adjuvant-induced polyarthritis (AIP) at the dose of 5 mg/kg in the non-injected paw. Put shortly: as §1
Assay [22] has as its system Rattus norvegicus. Description: Inhibition of rat adjuvant induced polyarthritis (AIP) at the dose of 15 mg/kg in the non-injected paw. Put shortly: as §1
Assay [23] concerns Mus musculus. Briefly: Inhibition of antigen-induced arthritis (AIA) in mice at the dose of 100 mg/kg. Put shortly: as §3
Assay [24] relates to Rattus norvegicus. Description: Inhibition of rat adjuvant-induced arthritis (AIP) at the dose of 100 mg/kg in the non-injected paw. Summed up:
as §1

In assay [25] the test system is Rattus norvegicus. Description: Inhibition of rat adjuvant-induced arthritis (AIP) at the dose of 15 mg/kg in the non-injected paw. Summed up:
as §1

The test system of assay [26] is Rattus norvegicus. Briefly: Inhibition of rat adjuvant induced arthritis (AIP) at the dose of 5 mg/kg in the non-injected paw. Summed up: as §1
Assay [27] has as its system Rattus norvegicus. Briefly: Inhibition of rat adjuvant induced arthritis (AIP) at the dose of 15 mg/kg in the non-injected paw. Summed up:
as §1

For assay [28], the system named is Mus musculus. Briefly: Inhibition of antigen-induced arthritis (AIA) in mice at the dose of 200 mg/kg. Put shortly:
as §3

Assay [29] deals with Mus musculus. Description: Inhibition of antigen-induced arthritis (AIA) in mice at the dose of 50 mg/kg. Summed up:
as §3

Assay [30] relates to Rattus norvegicus. Briefly: Inhibition of rat adjuvant induced arthritis (AIP) at the dose of 100 mg/kg in the non-injected paw. Summed up:
as §1

Assay [31] concerns Rattus norvegicus. Briefly: Inhibition of rat adjuvant induced arthritis (AIP) at the dose of 60 mg/kg in the non-injected paw. Summed up:
as §1

Assay [32] deals with Mus musculus. Description: Inhibition of antigen-induced arthritis (AIA) in mice at the dose of 25 mg/kg. Put shortly: as §3

In the case of `CCOP(=O)(OCC)C1(P(=O)(OCC)OCC)CC(C(=O)C2CCCCC2)=NN1`, the inhibition in vivo at 50 mg/kg with Mus musculus [1] turned out to be 30%. The inhibition in vivo at 100 mg/kg was determined as 3% with Mus musculus [2]; 31% in the assay on Mus musculus [4]; 33% with Mus musculus [5]; 29% with Rattus norvegicus [6]; 16% with Rattus norvegicus [8]. Further, the inhibition in vivo at 15 mg/kg worked out at 9% in the assay with Rattus norvegicus [3] and 14% in the assay on Rattus norvegicus [7]. For the same compound, the inhibition in vivo at 200 mg/kg in the assay with Mus musculus [9] is 11%.

As for `CCOP(=O)(OCC)C1(P(=O)(OCC)OCC)CC(C(=O)C(C)(C)C)=NN1`, the inhibition in vivo at 50 mg/kg in the assay on Mus musculus [10] is 51%; in the assay with Mus musculus [13] it was 28%; with Mus musculus [14] it was 48%. The results for the inhibition in vivo at 60 mg/kg in the assay with Rattus norvegicus [11] and with Rattus norvegicus [15] were 38% and 64%, respectively. The inhibition in vivo at 100 mg/kg in the assay on Rattus norvegicus [12] came to 76%; in the assay on Mus musculus [18], 16%; in the assay with Mus musculus [4], 59%; in the assay on Mus musculus [5], 65%; in the assay with Rattus norvegicus [8], 21%. In addition, the inhibition in vivo at 25 mg/kg in the assay on Mus musculus [16] was 46%; with Mus musculus [17], 38%. For the same compound, the inhibition in vivo at 15 mg/kg with Rattus norvegicus [3] was found to be 21%; in the assay with Rattus norvegicus [20], 55%. Moreover, the inhibition in vivo at 5 mg/kg was determined as 27% in the assay with Rattus norvegicus [19] and 64% in the assay on Rattus norvegicus [21].

On to `CCOP(=O)(OCC)C1(P(=O)(OCC)OCC)CC(C(=O)c2ccc(Cl)cc2Cl)=NN1`, for which the figures for the inhibition in vivo at 15 mg/kg with Rattus norvegicus [22] and with Rattus norvegicus [3] were 38% and 3%, respectively. Moreover, the inhibition in vivo at 100 mg/kg in the assay on Mus musculus [4] amounted to 44%; in the assay on Mus musculus [5] it was 55%; with Mus musculus [23], 0%; in the assay on Rattus norvegicus [6], 12%; in the assay with Rattus norvegicus [8], 0%.

Consider `CCOP(=O)(OCC)C1(P(=O)(OCC)OCC)CC(C(=O)c2ccc(Cl)cc2)=NN1`, for which the figures for the inhibition in vivo at 100 mg/kg in the assay on Mus musculus [4] and with Mus musculus [5] were 33% and 28%, respectively.

In the case of `CCOP(=O)(OCC)C1(P(=O)(OCC)OCC)CC(C(=O)c2ccccc2)=NN1Cc1cccc(CN2N=C(C(=O)c3ccccc3)CC2(P(=O)(OCC)OCC)P(=O)(OCC)OCC)c1`, the inhibition in vivo at 100 mg/kg in the assay with Mus musculus [4] was -31%.

`CCOP(=O)(OCC)C1(P(=O)(OCC)OCC)CC(C(=O)c2cccc(C)c2)=NN1`: the inhibition in vivo at 100 mg/kg in the assay on Rattus norvegicus [24] stood at 50%; in the assay on Mus musculus [2], 16%; with Mus musculus [4], 41%; in the assay with Mus musculus [5], 41%; in the assay with Rattus norvegicus [8], 3%. For the same compound, the inhibition in vivo at 15 mg/kg came out at 54% with Rattus norvegicus [25] and 6% with Rattus norvegicus [3].

In the case of `CCOP(=O)(OCC)C1(P(=O)(OCC)OCC)CC(C(=O)c2ccccc2F)=NN1`, the inhibition in vivo at 100 mg/kg in the assay on Mus musculus [4] was 17%; in the assay with Mus musculus [5], 20%.

`CCOP(=O)(OCC)C1(P(=O)(OCC)OCC)CC(C(=O)c2ccccc2)=NN1`: the inhibition in vivo at 50 mg/kg is 33% in the assay on Mus musculus [10], 42% with Mus musculus [14] and 35% in the assay on Mus musculus [29]. For the same compound, the values for the inhibition in vivo at 5 mg/kg in the assay with Rattus norvegicus [26] and with Rattus norvegicus [19] were 50% and 28%, respectively. In addition, the inhibition in vivo at 60 mg/kg turned out to be 23% in the assay on Rattus norvegicus [11] and 56% in the assay with Rattus norvegicus [31]. Also, the figures for the inhibition in vivo at 15 mg/kg in the assay on Rattus norvegicus [27] and in the assay on Rattus norvegicus [3] were 31% and 25%, respectively. In addition, the results for the inhibition in vivo at 25 mg/kg with Mus musculus [16], with Mus musculus [17] and in the assay on Mus musculus [32] were 36%, 42% and 16%, respectively. The inhibition in vivo at 100 mg/kg in the assay with Mus musculus [4] amounted to 51%; with Mus musculus [5], 56%; in the assay on Mus musculus [23], 48%; in the assay on Rattus norvegicus [30] it was 50%; in the assay on Rattus norvegicus [8] it was 13%. The inhibition in vivo at 200 mg/kg in the assay with Mus musculus [28] was 48%.

As for `CCOP(=O)(OCC)C1(P(=O)(OCC)OCC)CC(C(=O)c2ccc(OC)cc2)=NN1`, the inhibition in vivo at 15 mg/kg turned out to be 17% with Rattus norvegicus [22] and 12% with Rattus norvegicus [3]. Moreover, the inhibition in vivo at 100 mg/kg with Mus musculus [4] turned out to be 50%; in the assay on Mus musculus [5], 35%; with Mus musculus [23], 23%; in the assay on Rattus norvegicus [6], 16%; in the assay on Rattus norvegicus [8], 0%.
